From ChEMBL document CHEMBL1649558, “Antiviral activity of chloroquine against human coronavirus OC43 infection in newborn mice” (Antimicrob Agents Chemother, 2009) come the findings set out here.

As a reminder, the CC50 is the concentration giving 50% cytotoxicity. A higher CC50 goes with lower toxicity to the cells. A word on the EC50: it is the concentration giving half of the maximal effect. A higher EC50 goes with lower potency in that assay.

Data set [1] deals with Human coronavirus OC43. The data set is described as follows: Antiviral activity against Human coronavirus OC43 infected in pregnant C57BL/6 mouse assessed as survival rate at 1 mg/kg, sc administered postpartum. It counts as functional. The settings on record: Betacoronavirus 1, sc, route subcutaneous. In a few lines:
(§1)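 Pregnant C57BL/6 dams were given chloroquine subcutaneously (200 μl; 1, 5 or 15 mg/kg) prepartum or postpartum; controls were untreated. Five-day-old pups were inoculated intracerebrally with 1 × 10³ HCoV-OC43 copies in 10 μl. Mortality was monitored daily, and survivors were followed for 60 days. Survival is surviving pups over total pups; curves were compared by log-rank test.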

The nature of data set [2]: Cytotoxicity against human HRT18 cells after 4 days by MTS assay. The class given is cell-based, HRT-18. In outline: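 HRT-18 cells grown in MEM with 10% fetal calf serum, 1% L-glutamine and 1.4% sodium bicarbonate were exposed to a range of compound concentrations for 4 days at 37°C, 5% CO₂. Viable cells were quantified by MTS reduction to formazan, read at 492 nm. CC50 is the concentration reducing viability by 50%.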

Data set [3] concerns Human coronavirus OC43. The data set is described as follows: Antiviral activity against Human coronavirus OC43 infected in pregnant C57BL/6 mouse assessed as survival rate at 1 mg/kg, sc administered prepartum. It counts as functional. The settings on record: Betacoronavirus 1, sc, route subcutaneous. In outline:
as §1

The test system of data set [4] is Human coronavirus OC43. Description: Antiviral activity against Human coronavirus OC43 infected in pregnant C57BL/6 mouse assessed as survival rate at 5 mg/kg, sc administered postpartum. The class given is functional. The settings on record: Betacoronavirus 1, sc, route subcutaneous. In a few lines: as §1
The test system of data set [5] is Human coronavirus OC43. Description: Antiviral activity against Human coronavirus OC43 infected in new born C57BL/6 mouse assessed as survival rate at 1 mg/kg, sc transfered via maternal milk after administration to pregnant mouse. It counts as functional. The settings on record: Betacoronavirus 1, sc, route subcutaneous. In outline:
as §1

Data set [6] in a line: Selectivity index, ratio of CC50 for human HRT18 cells to EC50 for Human coronavirus OC43 infected in human HRT18 cells. The class given is toxicity, cell-based. The settings on record: read-out: Ratio CC50/EC50. In outline: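 Index = CC50/EC50. For the EC50, HRT-18 cells were seeded at 6 × 10⁴ per well and grown 4 days. They were then infected with 1 × 10⁶ OC43 copies/ml in 2% serum MEM with 0.032–500 μM compound for 4 days at 37°C. Supernatant RNA was measured by qRT-PCR against a cRNA standard curve. The CC50 came from the MTS viability assay at 4 days.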

Data set [7] concerns Human coronavirus OC43. Description: Antiviral activity against Human coronavirus OC43 infected in new born C57BL/6 mouse assessed as survival rate at 5 mg/kg, sc transfered via placenta after administration to pregnant mouse. It counts as functional. The settings on record: Betacoronavirus 1, sc, route subcutaneous. In outline:
as §1

Data set [8] deals with Human coronavirus OC43. The data set is described as follows: Antiviral activity against Human coronavirus OC43 infected in new born C57BL/6 mouse assessed as survival rate at 15 mg/kg, sc transfered via maternal milk after administration to pregnant mouse. It counts as functional. The settings on record: Betacoronavirus 1, sc, route subcutaneous.
In data set [9] the test system is Human coronavirus OC43. The data set is described as follows: Antiviral activity against Human coronavirus OC43 infected in pregnant C57BL/6 mouse assessed as survival rate at 5 mg/kg, sc administered prepartum. The class given is functional. The settings on record: Betacoronavirus 1, sc, route subcutaneous. In outline: as §1
Data set [10] deals with Human coronavirus OC43. The data set is described as follows: Antiviral activity against Human coronavirus OC43 infected in human HRT18 cells assessed as decrease in viral load at 10 uM treated at the time of infection measured after 28 hrs by qRT-PCR analysis relative to control. It counts as functional. In a few lines: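 Subconfluent HRT-18 monolayers were infected with 4 × 10⁷ HCoV-OC43 genome equivalents/ml, adsorbed 30 min, and washed five times with MEM. Chloroquine (10 μM) was added at infection or at later time points. Supernatant viral RNA was quantified by qRT-PCR at 28 h postinfection. Two independent experiments in duplicate; mean ± SEM.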
A general note: In qPCR the cycle at which signal appears reflects the starting amount.

The test system of data set [11] is Human coronavirus OC43. Description: Antiviral activity against Human coronavirus OC43 infected in new born C57BL/6 mouse assessed as survival rate at 15 mg/kg, sc transfered via placenta after administration to pregnant mouse. It counts as functional. The settings on record: Betacoronavirus 1, sc, route subcutaneous.
The subject of data set [12] is Human coronavirus OC43. Description: Antiviral activity against Human coronavirus OC43 infected in pregnant C57BL/6 mouse assessed as survival rate at 15 mg/kg, sc administered postpartum. It counts as functional. The settings on record: Betacoronavirus 1, sc, route subcutaneous. In a few lines: as §1
In data set [13] the test system is Human coronavirus OC43. The data set is described as follows: Antiviral activity against Human coronavirus OC43 infected in new born C57BL/6 mouse assessed as survival rate at 5 mg/kg, sc transfered via maternal milk after administration to pregnant mouse. It counts as functional. The settings on record: Betacoronavirus 1, sc, route subcutaneous. In a few lines:
as §1

Data set [14] deals with Human coronavirus OC43. Description: Antiviral activity against Human coronavirus OC43 infected in human HRT18 cells after 4 days by qRT-PCR analysis. The class given is functional, cell-based. The settings on record: Betacoronavirus 1, HRT-18, 96 h. In a few lines: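 HRT-18 cells were seeded and grown 4 days, then infected with 1 × 10⁶ HCoV-OC43 copies/ml in MEM with 2% FCS, with chloroquine at 0.032–500 μM. After 4 days at 37°C in 5% CO₂, viral RNA in the supernatant was quantified by qRT-PCR against a cRNA standard curve. EC50 is the concentration halving the viral RNA increase relative to untreated infected cells.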

Data set [15] has as its system Human coronavirus OC43. The data set is described as follows: Antiviral activity against Human coronavirus OC43 infected in new born C57BL/6 mouse assessed as survival rate at 1 mg/kg, sc transfered via placenta after administration to pregnant mouse. The class given is functional. The settings on record: Betacoronavirus 1, sc, route subcutaneous. In a few lines:
as §1

Data set [16] concerns Human coronavirus OC43. Description: Antiviral activity against Human coronavirus OC43 infected in pregnant C57BL/6 mouse assessed as survival rate at 15 mg/kg, sc administered prepartum. It counts as functional. The settings on record: Betacoronavirus 1, sc, route subcutaneous. In outline: as §1

Molecules are shown by their SMILES.

For `CCN(CC)CCCC(C)Nc1ccnc2cc(Cl)ccc12.O=P(O)(O)O.O=P(O)(O)O` (stereo unspecified) [CHLOROQUINE PHOSPHATE], the survival at 1 mg/kg was determined as 0% in the data set with Human coronavirus OC43 [1], 33.3% with Human coronavirus OC43 [3], 0% with Human coronavirus OC43 [5] and 33.3% in the data set on Human coronavirus OC43 [15]. This compound also registered a CC50 at 96 h in data set [2] of 419 µM. The survival at 5 mg/kg stood at 83.3% in the data set on Human coronavirus OC43 [4], 92.9% with Human coronavirus OC43 [7], 92.9% in the data set on Human coronavirus OC43 [9] and 83.3% in the data set on Human coronavirus OC43 [13]. Also, the selectivity ratio in data set [6] came to 1370. Moreover, the survival at 15 mg/kg in the data set on Human coronavirus OC43 [8] turned out to be 97.4%; in the data set with Human coronavirus OC43 [11], 100%; in the data set with Human coronavirus OC43 [12] it was 97.4%; with Human coronavirus OC43 [16], 100%. For the same compound, the “fold change (FC)” value in the data set on Human coronavirus OC43 [10] is on record as 100. Also, in the data set with Human coronavirus OC43 [14], it took 306 nM to reach a half-maximal effect (EC50).
